Sampled rows, rich in hits. Any-hit rate of the full collection: about 2.8%.
AI-2 QS mod: Vibrio harveyi AI-2 quorum sensing modulation | Vibrio harveyi JMH597 AI-2 luminescence/OD600 ratio, 9 h; active compounds read low; strain lacks LuxN and CqsS sensors; 0 = neutral-control median | activity change, % at 7.5 µM | AID 2094 | 0.4% of 300,000 active; in the data active means activity change below about -75%, passing the limit was not always enough; inconclusive means no clear call, values can overlap the other calls;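 further: luminescence divided by OD600 gain over 9 h not by final OD600 alone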
UBC13 inh: inhibitors of human UBC13 polyubiquitin chain formation | inhibition, % at 20 µM | TR-FRET | AID 485273 | 0.47% of 330,000 active | P61088; in the data active means inhibition above about 45%, passing the limit was not always enough; inconclusive means no clear call, values can overlap the other calls
Target sequence (P61088 whole entry, looked up): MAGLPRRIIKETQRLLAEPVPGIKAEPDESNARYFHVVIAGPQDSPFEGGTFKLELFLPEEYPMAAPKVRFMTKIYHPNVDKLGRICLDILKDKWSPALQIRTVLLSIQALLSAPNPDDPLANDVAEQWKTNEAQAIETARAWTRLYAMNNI
pCIP destab: p/CIP protein destabilization. F442A p/CIP-EGFP cells, EGFP fluorescence, 16 h. decrease of EGFP signal, % at 10 µM. AID 1984. Q05BA5. 0.01% of 290,000 active;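 active means EGFP signal decrease of at least 30% at 10 µM or well 3 SD below plate mean, unless failing retest; inactive means the rest, including hits failing retest or dose response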
T cruzi repl: blocks replication of Trypanosoma cruzi | 1.4% of 300,000 active | T. cruzi beta-gal in NIH3T3, luminescence, 90 h | inhibition, % (concentration not given with the values);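 active means mean inhibition across valid replicates above about 55%, limit read from the data; inconclusive means mean below that limit but half or more replicates reach it; inactive means mean below it, under half of replicates reach it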;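 further: signal also drops with host cell toxicity which is not excluded here; 0% = plate median of DMSO wells and 100% = zero luminescence signal; higher percent means less beta-gal luminescence so fewer parasites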
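System: Mouse NIH/3T3 fibroblasts infected with β-gal-expressing T. cruzi Tulahuen C4 | Quantity: NIH/3T3 cells, 5,000 per well | Reagent: 5000 reporter trypomastigotes per well | Dosing: Compound pinned at 50 nL/well, DMSO | Schedule: 3 h host attachment, then at least 90 h co-culture | Detection: GalScreen luminescence, 60 min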
PP1 inh: blocks human PP1-alpha phosphatase, a PP5 counter-screen. P62136. purified PP1alpha, OMFP fluorescence. inhibition, % at 6.7 µM. 0.9% of 320,000 active;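 active means inhibition above the mean inhibition of all tested compounds plus 3 SD, computed separately for each screening campaign, cut at about 15% in these data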
PP1 inh confirm: human PP1 phosphatase inhibition, confirmation. shares compounds with PP1 inh. purified PP1alpha, OMFP substrate fluorescence. inhibition, % at 6.7 µM. 52% of 1,900 active;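 active means mean PP1 inhibition above a set limit taken from the earlier primary screen, cut at about 15% in these data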
PP5 inh counter: counter-screen for PP1 inhibitors: human PP5 phosphatase inhibition; shares compounds with PP1 inh; purified PP5c, OMFP fluorescence; inhibition, % at 6.7 µM; 4% of 1,900 active; AID 2360;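 active means mean PP5 inhibition over triplicate wells above about 9.5% taken from the earlier PP1 screen, limit read from the data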
Target sequence (P53041 whole entry, looked up): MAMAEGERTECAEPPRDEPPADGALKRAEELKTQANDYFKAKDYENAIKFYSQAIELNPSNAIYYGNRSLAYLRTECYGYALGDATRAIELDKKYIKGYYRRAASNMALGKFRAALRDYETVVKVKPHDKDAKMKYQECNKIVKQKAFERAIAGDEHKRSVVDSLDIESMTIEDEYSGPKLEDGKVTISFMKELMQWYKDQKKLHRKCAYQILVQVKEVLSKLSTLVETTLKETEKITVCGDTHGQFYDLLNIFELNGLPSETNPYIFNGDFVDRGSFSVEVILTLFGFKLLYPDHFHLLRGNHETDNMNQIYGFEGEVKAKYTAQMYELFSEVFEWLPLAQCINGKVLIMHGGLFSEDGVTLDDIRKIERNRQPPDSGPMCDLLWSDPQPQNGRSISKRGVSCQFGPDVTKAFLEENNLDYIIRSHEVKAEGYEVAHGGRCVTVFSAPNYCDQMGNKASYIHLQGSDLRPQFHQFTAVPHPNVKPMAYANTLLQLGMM
Casp3 UBC13 ctr: inhibits human caspase-3 in UBC13 counter-screen | shares compounds with UBC13 inh | Recombinant caspase-3, Caspase-Glo 3/7 luminescence, 60 min | inhibition, % at 20 µM | 4% of 1,400 active | AID 488856;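 active means mean inhibition across replicates above about 26%, limit read from the data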;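 further: plate controls were DMSO with caspase-3 for no effect and DMSO wells lacking enzyme for full effect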
UBC13 conf: confirmation of human UBC13 polyubiquitin inhibitors | AID 488859 | UBC13 polyubiquitination, TR-FRET, biochemical | 68% of 1,400 active | inhibition, % at 10 µM | shares compounds with UBC13 inh; in the data active means inhibition above about 45%; inconclusive means no clear call, values can overlap the other calls
Starred values were filed as active, the others as inactive; ? = inconclusive; / = no result given.

SMILES | AI-2 QS mod | UBC13 inh | pCIP destab | T cruzi repl | PP1 inh | PP1 inh confirm | PP5 inh counter | others
COc1ccc(-c2cc3c(=O)n(CC(=O)NCCCN4CCN(Cc5ccccc5)CC4)ncn3n2)cc1 | -0.6 | 4.7 | -12.4 | 25.8 | -1.0 | / | /
COc1ccc(N(C(C)=O)c2nc(C)cc(C)c2C#N)c(OC)c1 | 21.9 | 1.0 | -5.0 | -10.9 | 3.5 | / | /
C(=C\c1ccccc1)/CSc1nnc(-c2ccccc2)n1Cc1ccco1 | 9.6 | -7.6 | -5.0 | -18.0 | 4.3 | / | /
COc1ccc(-n2nc(C)c3sc(C)nc3c2=O)cc1 | 0.6 | -1.7 | -19.7 | 5.3 | -5.1 | / | /
COc1cc(/C=C/C(=O)Nc2nc3ccc(S(=O)(=O)NC(C)C)cc3s2)cc(OC)c1OC | 22.0 | -8.5 | -16.5 | 2.8 | 25.0* | 32.5* | -5.9
COc1ccc(C2=NN(c3ccccc3)C(c3cn(CCC(=O)O)nc3-c3ccccc3)C2)cc1 (stereo unspecified) | 8.1 | 17.4 | -4.1 | -15.0 | 24.0* | 10.3 | 3.1
COc1ccc(/C=C2\N=C(c3c(-c4ccccc4)noc3C)OC2=O)cc1OC | 4.4 | -5.7 | -17.7 | -2.7 | 19.1* | -3.4 | -2.1
Clc1ccc2nc(-c3ccccn3)c(Nc3ccc4c(c3)OCO4)n2c1 | 7.0 | / | -0.9 | 35.2 | 46.1* | 39.7* | -1.1
CCC(=O)N1N=C(c2c(-c3ccccc3)c3cc(Cl)ccc3[nH]c2=O)CC1c1ccco1 (stereo unspecified) | 6.4 | 9.1 | -14.6 | 24.6 | 27.1* | 10.1 | -1.2
NC(=O)CC(NC(=O)Cc1cccc2ccccc12)c1ccc(NC2CCCCCC2)c([N+](=O)[O-])c1 (stereo unspecified) | 0.1 | -27.1 | -2.7 | -10.7 | 23.6* | 24.5* | -3.5
O=C(CN1C(=O)c2ccccc2C1=O)NCCOc1ccccc1 | -50.5 | 5.8 | -16.3 | / | -10.4 | / | /
CC(c1nnnn1C1CCCCC1)N(Cc1ccccc1)Cc1cccnc1 (stereo unspecified) | 32.0 | 10.3 | 1.6 | 38.2 | 1.4 | / | /
CCOC(=O)c1cnc(-n2nc(C)cc2C)nc1NCc1ccccc1 | 22.9 | 12.5 | -16.7 | 61.6* | 53.6* | 58.2* | 0.6
C/C(=N\NC(=O)CCC(=O)Nc1ccc(C)c(C)c1)C1CC1 | 40.7 | -4.6 | -18.7 | / | / | / | /
Cc1ccc(S(=O)(=O)CC(=O)Nc2ncc([N+](=O)[O-])s2)cc1 | 25.4 | 4.5 | 8.9 | -6.4 | -1.7 | / | /
CCCC1(C(=O)OCC)NC(c2ccc(O)cc2)C2C(=O)N(c3cccc(C(C)=O)c3)C(=O)C21 (stereo unspecified) | 1.8 | -3.7 | -11.5 | -8.9 | -4.5 | / | /
COc1ccc(CN(CCN(C)C)c2ccccn2)cc1 | 4.4 | -3.2 | -10.7 | 12.2 | -3.2 | / | /
CCn1c(CSc2nc3ccccc3s2)nnc1SCC(=O)c1ccc(Cl)cc1 | 17.4 | -3.4 | -4.2 | 31.5 | 21.9* | 4.1 | 0.6
COc1cnc(-c2ccccn2)nc1Sc1ccccc1 | 41.0 | -6.8 | 3.6 | 65.2* | 55.0* | 48.2* | -0.6
CCCC(=O)NC(c1ccc(C(C)C)cc1)c1ccc2cccnc2c1O (stereo unspecified) | 17.1 | -12.8 | -90.2 | 56.8* | 26.4* | 23.4* | -1.1
Cc1ccc(NC(=O)C(=O)c2c(-c3ccccc3)cc3ccccn23)cc1S(=O)(=O)N1CCOCC1 | 19.8 | 0.4 | -29.8 | 10.7 | 0.8 | / | /
O=C(O)Cc1ccc(NC(=O)c2ccc(NC(=O)C3CC3)cc2)cc1 | 22.6 | -3.3 | 3.4 | -15.1 | -7.6 | / | /
Cc1cc(C(=O)N2CCN(c3ccccc3)CC2)no1 | 6.0 | -6.7 | -5.1 | -23.8 | 26.6* | -1.3 | -3.2
CCC(CC)c1nnc(NC(=O)C2CC(=O)N(C3CCCC3)C2)s1 (stereo unspecified) | 16.4 | 2.4 | -5.4 | 3.9 | -0.4 | / | /
Oc1c(C(c2ccccn2)N2CCCCC2)cc(Cl)c2cccnc12 (stereo unspecified) | ? | -0.9 | -3.2 | 20.1 | 75.5* | 73.1* | 3.1
SMILES | AI-2 QS mod | UBC13 inh | pCIP destab | T cruzi repl | PP1 inh | PP1 inh confirm | PP5 inh counter | others
Cc1cc(C)n(-c2cc(N3CCN(S(=O)(=O)c4ccc(Br)cc4)CC3)ccc2[N+](=O)[O-])n1 | 32.7 | 1.5 | -10.2 | 4.2 | 4.0 | / | /
COc1ccc(/C=N/NC(=O)CSCC(=O)Nc2ccccc2)cc1OC | -4.1 | 0.2 | 21.3 | -10.5 | -2.9 | / | /
COc1ccccc1NC(=O)C(=O)N/N=C(\C)CC(=O)Nc1ccc(OCc2ccccc2)cc1 | 3.7 | 43.2 | -3.6 | 2.3 | 19.1* | 24.4* | -1.6
Cc1cc(Br)cn2cc(C(=O)O)nc12 | -0.5 | 12.6 | 10.9 | 0.2 | -0.1 | / | /
CC1(C(=O)N2CCN(Cc3ccccc3Cl)CC2)CC1(Cl)Cl (stereo unspecified) | 5.1 | 3.8 | -10.9 | 6.1 | 1.5 | / | /
O=Cc1cn(-c2ccccc2)nc1-c1cc2cc(O)ccc2oc1=O | -14.0 | -6.5 | -19.1 | -8.0 | 28.1* | 18.1* | -1.6
CCCN(CCC)S(=O)(=O)c1ccc(C(=O)Nc2nnc(COC)o2)cc1 | 17.2 | -10.2 | 8.3 | -22.9 | 10.6 | / | /
Cn1cccc1CC(=O)NNC(=S)NC(=O)c1ccc(F)cc1 | 23.7 | 16.0 | -1.0 | -2.8 | 0.0 | / | /
CC(=O)c1cccc(S(=O)(=O)Nc2c(C)nn(C)c2C)c1 | / | -0.7 | / | / | -0.5 | / | /
Cc1ccc(Nc2nc(NCc3ccco3)c3ccccc3n2)cc1 | 19.5 | 51.1* | -8.4 | 66.3* | 19.9* | 14.9 | -1.9 | Casp3 UBC13 ctr=8.2;UBC13 conf=93.3*
Cc1ccc(NC(=O)NCC2CCN(Cc3cccc(Cl)c3)CC2)c(Cl)c1 | 8.1 | 20.8 | 14.4 | 45.5 | 26.8* | -6.5 | -3.2
NC(=O)c1ccsc1NC(=O)COC(=O)c1nc(Cl)ccc1Cl | 35.0 | 11.7 | / | -5.5 | 45.4* | -0.1 | -3.3
COCCN(CCOC)S(=O)(=O)c1ccc(C(=O)Nc2nnc(COC)o2)cc1 | 17.9 | -2.1 | -10.4 | 0.9 | -6.5 | / | /
CCC(C)(C)NC(=O)C1CCCN(S(=O)(=O)c2ccc3c(c2)CC(C)N3C(=O)C2CC2)C1 (stereo unspecified) | 20.5 | 0.2 | 2.2 | 18.1 | -3.0 | / | /
Cc1noc(C)c1C(=O)Nc1ccccc1C(=O)NCCc1ccccc1 | 29.6 | 8.7 | -9.6 | -0.4 | 20.7* | 0.5 | -2.1
Cc1cccc(N2CCC(N=CN(C)C)=N2)c1 | 16.1 | -0.6 | 6.3 | 20.4 | 2.8 | / | /
